Compounds with a hit are over-represented: about 1.8% of the library has one in this group of screens.
NPY1 pot ag: potentiates or activates human NPY-Y1 receptor; P25929; NPY-Y1 expressing cells, potentiator/agonist activation; activation, % at 3.6 µM; actives 0.37% (n = 220,000); AID 1304; in the data active means activation above about 33%, passing the limit was not always enough;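 further: cells stimulated with NPY at EC10 then isoproterenol at EC100; 0% = low agonist plus stimulus and 100% = saturating agonist plus stimulus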
NPY Y1 blocker: blocks the human neuropeptide Y Y1 receptor; P25929; HEK293-CNG Y1 cells, membrane potential fluorescence; NPY at EC95, then isoproterenol; inhibition, % at 3.6 µM; actives 1% (n = 200,000);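 active means inhibition above the campaign mean inhibition of all tested compounds plus 3 SD, cut at about 20% in these data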;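 further: 0% = DMSO wells given NPY plus isoproterenol and 100% = isoproterenol alone without NPY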
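material = HEK293 cells with Y1 receptor plus CNG channel | also added = NPY 25 nM then isoproterenol 1 µM plus Ro 20-1724 25 µM | schedule = dye 3 h, compound 60 min room temperature, stimulation 45 min | measured by = membrane potential fluorescence | benchmarks = high control isoproterenol alone, low control NPY with isoproterenol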
NPY-Y2 antag: NPY-Y2 (human) receptor antagonism | P49146 | NPY-Y2 expressing cells, antagonist mode | inhibition, % at 2.7 µM | actives 0.99% (n = 140,000) | AID 793; in the data active means inhibition above about 17%;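 further: 0% = vehicle with agonist challenge and 100% = reference antagonist with challenge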
Target sequence (P49146 whole entry, looked up): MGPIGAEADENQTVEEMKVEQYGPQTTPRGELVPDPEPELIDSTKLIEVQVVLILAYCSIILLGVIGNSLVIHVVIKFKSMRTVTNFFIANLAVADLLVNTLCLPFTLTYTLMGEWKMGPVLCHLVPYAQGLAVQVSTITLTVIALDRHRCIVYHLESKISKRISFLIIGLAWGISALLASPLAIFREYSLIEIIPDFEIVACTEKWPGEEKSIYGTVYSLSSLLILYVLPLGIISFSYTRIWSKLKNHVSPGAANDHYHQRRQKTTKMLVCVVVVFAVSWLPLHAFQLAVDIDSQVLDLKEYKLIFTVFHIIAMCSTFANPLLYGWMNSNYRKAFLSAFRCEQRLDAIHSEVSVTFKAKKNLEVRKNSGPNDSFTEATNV
NPY2 pot ag: human NPY-Y2 potentiation or agonism, primary screen. P49146. cells expressing NPY-Y2, potentiator/agonist read-out. activation, % at 3.6 µM. actives 0.45% (n = 220,000). AID 1359; in the data active means activation above about 27%;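 further: cells stimulated with NPY near EC25 plus isoproterenol at EC100; 0% = vehicle plus submaximal agonist and 100% = vehicle plus saturating agonist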
NPY-Y1 pot conf: human NPY-Y1 potentiation or agonism, confirmation; shares compounds with NPY1 pot ag; cell-based NPY-Y1 potentiator/agonist assay; activation, % at 3.6 µM; actives 20% (n = 280); AID 1546; in the data active means activation above about 45%;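 further: cells challenged with NPY at its EC10 plus isoproterenol stimulus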
NPY-Y2 counter: NPY-Y2 potentiation or agonism as NPY-Y1 counter-screen. shares compounds with NPY1 pot ag. HEK293-CNG cells, membrane-potential fluorescence (FLIPR), 1536-well. activation, % at 3.6 µM. actives 20% (n = 280); in the data active means activation above about 33%
NPY-Y1 ag: human NPY-Y1 agonism as potentiator counter-screen. shares compounds with NPY1 pot ag. HEK293 Y1-CNGC, membrane potential fluorescence, agonist mode. activation, % at 3.6 µM. actives 50% (n = 280);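 active means percent activation above the mean of DMSO-only control wells plus 3 SD of those wells, cut at about 18% in these data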;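 further: cells challenged with isoproterenol plus Ro 20-1724 with no NPY in test wells; Y1 agonism lowers isoproterenol-driven cAMP and reduces probe fluorescence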
NPY-Y2 agonist: activates human NPY-Y2, counter-screen for NPY-Y1 hits. HEK293 Y2-CNGC, membrane potential fluorescence, agonist mode. shares compounds with NPY1 pot ag. actives 67% (n = 280). activation, % at 3.6 µM;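 active means activation above the solvent-only control wells' mean plus 3 SD, cut at about 11% in these data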;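 further: 0% = DMSO with isoproterenol and 100% = 40 nM NPY maximal response; agonism lowers cAMP so well fluorescence drops in active wells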
CNGC inh 2: CNG channel inhibition, counter-screen for NPY-Y1 potentiators | inhibition, % at 3.6 µM | shares compounds with NPY1 pot ag | AID 1704 | HEK293-CNG parental, isoproterenol cAMP, membrane potential fluorescence | actives 42% (n = 280);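 active means inhibition above the mean of stimulated solvent-only control wells plus 3 SD, cut at about 22% in these data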;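 further: 0% = isoproterenol-stimulated DMSO wells and 100% = unstimulated DMSO wells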
Active calls of the source: *; . = not tested or not shown.

SMILES | NPY1 pot ag | NPY Y1 blocker | NPY-Y2 antag | NPY2 pot ag | NPY-Y1 pot conf | NPY-Y2 counter | NPY-Y1 ag | NPY-Y2 agonist | CNGC inh 2
O=C1OCC2=C1C(c1ccccc1)CC(=O)N2c1ccc(F)cc1 (stereo not given) | 15 | 3 | . | 4 | . | . | . | . | .
COc1ccc(CC(=O)Nc2nc3ccccc3[nH]2)cc1 | 7 | . | . | -6 | . | . | . | . | .
COc1ccc(OCC(O)CN2CCCCC2)cc1 (stereo not given) | 5 | -1 | 4 | 17 | . | . | . | . | .
CCOC(=O)c1sc(NC(=O)COC(=O)C(CCSC)NC(C)=O)nc1C (stereo not given) | -31 | 0 | 3 | 3 | . | . | . | . | .
CCOC(=O)C1=C(CC)Nc2ccccc2N/C1=N\S(=O)(=O)c1cc(Br)ccc1Br | 33* | -2 | . | 16 | 7 | 6 | 4 | 1 | 7
Brc1ccc(-c2csc(Nc3nc(-c4ccc(Br)cc4)cs3)n2)cc1 | -11 | . | . | -12 | . | . | . | . | .
Cc1ccc(C2CC(C(F)(F)F)n3nc(C(=O)Nc4c(C)n(C)n(-c5ccccc5)c4=O)cc3N2)cc1 (stereo not given) | 6 | 4 | . | 0 | . | . | . | . | .
CCOC(=O)C1=C(C)C2C3C(=O)N(c4cc(C)ccc4C)C(=O)C3C1(C)C1C(=O)N(c3cc(C)ccc3C)C(=O)C21 (stereo not given) | 44* | 0 | -3 | 8 | 17 | 9 | 16 | 8 | 10
CC(=O)c1c(C)nc(-c2ccc(Cl)cc2)nc1N | 88* | -2 | . | -10 | 4 | -2 | -12 | -8 | -6
COC(=O)c1ccc(NC(=O)CN(c2ccc(OC)cc2)S(C)(=O)=O)cc1 | 43* | -7 | -5 | 9 | 30 | 16 | 41* | 33* | 32*
Cn1c(=O)[nH]c(=O)c2c1nc(N1CCCCC1)n2CCSc1nc2ccccc2o1 | 40* | 1 | 0 | 7 | -3 | 2 | 1 | 9 | 3
CC(C)c1ccc(S(=O)(=O)c2n[nH]n3c2nc(=O)c2ccccc23)cc1 | -11 | 4 | 13 | 0 | . | . | . | . | .
O=C(N/N=C/c1c[nH]c2ccc(Br)cc12)C1CC1 | 58* | . | . | 28 | 40 | 34* | 50* | 43* | 47*
Cc1cc(C)n(-c2ccc(C)c(Cl)c2)n1 | 11 | 10 | 3 | 6 | . | . | . | . | .
Oc1ccc(C=NC2CCCCC2)cc1 | 0 | . | . | -7 | . | . | . | . | .
COc1ccc(C(=O)NC2CCCCCC2)cc1S(=O)(=O)Nc1ccc(Br)cc1 | 48* | -3 | 2 | 26 | 44* | 31 | 42* | 31* | 40*
Cc1ccccc1S(=O)c1ccccc1C(=O)O (stereo not given) | -7 | . | . | 16 | . | . | . | . | .
N#Cc1c(N)nc2c3c(sc(=N)c2c1N)NC(=O)CC3c1c(F)cccc1Cl (stereo not given) | 13 | -1 | 0 | -3 | . | . | . | . | .
COC(=O)CNC(=O)CN1C(=O)N(c2cccc(Cl)c2)C(N(O)C(=O)Nc2cccc(Cl)c2)C1(C)C (stereo not given) | 49* | -9 | -4 | 10 | 46* | 29 | 32* | 31* | 32*
O=C(c1cnc(Cl)c(Cl)c1)N1CCC(Cc2ccccc2)CC1 | -11 | 7 | . | -10 | . | . | . | . | .
O=C(c1ccc2c3c(cccc13)CC2)C1CCCN(Cc2ccncc2)C1 (stereo not given) | 77* | 1 | . | 2 | -27 | -4 | -33 | -7 | -7
O=C(COC(=O)c1ccc(NS(=O)(=O)c2cccs2)cc1O)Nc1nc2ccccc2s1 | 43* | -3 | . | 22 | 35 | 24 | 38* | 25* | 22*
COc1ccccc1-n1c(C)nnc1SCC(N)=O | 43* | 0 | 0 | 1 | 1 | 4 | -4 | 1 | -5
O=C1C2C3c4ccccc4C(Br)(c4ccccc43)C2C(=O)N1c1ccccc1O (stereo not given) | 38* | -3 | -1 | 21 | 33 | 22 | 26* | 15* | 32*
O=C(COc1ccc(Cl)cc1Cl)NCCSc1ccc(Cl)cc1 | 91* | 18 | 7 | -33 | -36 | -23 | -21 | -1 | -26
SMILES | NPY1 pot ag | NPY Y1 blocker | NPY-Y2 antag | NPY2 pot ag | NPY-Y1 pot conf | NPY-Y2 counter | NPY-Y1 ag | NPY-Y2 agonist | CNGC inh 2
Cc1ccc(C23CC4CC(CC(CN)(C4)C2)C3)cc1 | 35* | 5 | . | 25 | 40 | 24 | 21* | 31* | 31*
COc1cccc(/C=N/Nc2snc(SC)c2C#N)c1O | 50* | -1 | 1 | 8 | -5 | 4 | -2 | 18* | 6
N#C/C(=C\c1ccncc1)c1nc2ccccc2o1 | 8 | . | . | -31 | . | . | . | . | .
CCOC(=O)CSc1nnc(-c2ccccc2OC)o1 | -8 | -2 | 2 | -5 | . | . | . | . | .
O=C(COc1ccc(Cl)cc1)Nc1ccc(Cc2ccncc2)cc1 | 62* | -5 | 1 | 25 | -48 | -8 | -35 | -8 | -12
Oc1ccccc1-c1nc2c3ccccc3c3ccccc3c2[nH]1 | 50* | . | . | 30 | 36 | 28 | 37* | 34* | 39*
CCOC(=O)C1=C(C)NC(=O)NC1c1cc(Br)c(O)c(OC)c1 (stereo not given) | 10 | -3 | 1 | -6 | . | . | . | . | .
O=C(OCC(=O)N1CCCc2ccccc21)c1cnc(Cl)c(Cl)c1 | 49* | -1 | 6 | 19 | 31 | 16 | 22* | 7 | 25*
COC(=O)c1ccc(C)c(NC(=O)CCc2ccc(OC)cc2)c1 | 105* | 2 | 7 | 8 | -3 | -4 | -10 | -12 | -8
Cc1csc(N2CCCC2=O)n1 | 3 | 9 | . | -1 | . | . | . | . | .
COC(=O)c1ccc(Nc2c([N+](=O)[O-])c(=O)oc3ccccc23)cc1 | 9 | . | . | -6 | . | . | . | . | .
Cc1ccc(O)c(C(=O)c2cnc3c(c2)c(-c2ccc(F)cc2)c(C#N)c(=O)n3C)c1 | 42* | -4 | . | 9 | 61* | 55* | 49* | 54* | 34*
CCn1c(SCC(=O)Nc2ccc3c(c2)oc2ccccc23)nnc1-c1ccc(N)cc1 | 46* | 1 | -4 | 20 | 43 | 37* | 38* | 43* | 21
COc1cc(CCCN2C(=S)NC[C@@H]2c2ccccc2)cc(OC)c1OC | 4 | 0 | . | -11 | . | . | . | . | .
COc1ccc(CCn2c(C)cc(C(=O)CSc3nnnn3-c3ccccc3)c2C)cc1 | 65* | 1 | 3 | -7 | -52 | -24 | -35 | -18 | -30
CCOC(=O)C1=C(c2ccccc2)NC(=O)NC1c1cc(Br)c(O)c(OC)c1 (stereo not given) | 42* | -3 | . | 12 | 0 | 3 | -3 | 1 | -2
